Test results published in ChEMBL document CHEMBL1133705, “Palladium-catalyzed cross-coupling reactions for the synthesis of 6, 8-disubstituted 1,7-naphthyridines: a novel class of potent and selective phosphodiesterase type 4D inhibitors” (J Med Chem, 2000).

Legend:
[1] = molecular target: 3',5'-cyclic-AMP phosphodiesterase 4C (Homo sapiens, UniProt Q08493); assay: Inhibitory activity against Phosphodiesterase 4C (PDE4C) from human source expressed in Saccharomyces cerevisiae
[2] = Selectivity ratio indicated as IC50 value in inhibiting PDE4B or PDE4A compared to PDE4D
[3] = molecular target: 3',5'-cyclic-AMP phosphodiesterase 4A (Homo sapiens, UniProt P27815); assay: Inhibitory activity against Phosphodiesterase 4A (PDE4A) from human source expressed in Saccharomyces cerevisiae
[4] = molecular target: T1, 3',5'-cyclic-AMP phosphodiesterase 4B (Rattus norvegicus, UniProt P14646); assay: Inhibitory activity against Phosphodiesterase 4B (PDE4B) from rat source expressed in Saccharomyces cerevisiae
T1 sequence (P14646 whole entry): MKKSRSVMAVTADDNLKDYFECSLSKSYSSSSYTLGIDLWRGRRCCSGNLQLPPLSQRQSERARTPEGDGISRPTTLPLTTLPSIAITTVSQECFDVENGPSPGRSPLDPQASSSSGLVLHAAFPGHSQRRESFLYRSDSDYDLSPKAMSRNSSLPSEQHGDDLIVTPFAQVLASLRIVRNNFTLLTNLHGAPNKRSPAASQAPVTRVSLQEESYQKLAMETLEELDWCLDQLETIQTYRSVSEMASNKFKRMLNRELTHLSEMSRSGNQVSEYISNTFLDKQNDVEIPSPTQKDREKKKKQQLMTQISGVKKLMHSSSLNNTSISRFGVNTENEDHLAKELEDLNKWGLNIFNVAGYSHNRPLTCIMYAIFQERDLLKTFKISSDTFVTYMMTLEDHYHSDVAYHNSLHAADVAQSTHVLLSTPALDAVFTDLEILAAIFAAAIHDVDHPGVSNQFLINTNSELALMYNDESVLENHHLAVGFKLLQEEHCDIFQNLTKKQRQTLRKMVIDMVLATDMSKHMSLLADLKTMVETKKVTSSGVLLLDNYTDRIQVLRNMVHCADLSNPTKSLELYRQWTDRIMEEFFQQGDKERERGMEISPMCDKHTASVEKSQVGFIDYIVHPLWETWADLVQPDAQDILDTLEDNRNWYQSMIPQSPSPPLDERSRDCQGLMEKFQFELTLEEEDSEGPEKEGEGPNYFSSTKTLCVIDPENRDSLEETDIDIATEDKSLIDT

[5] = molecular target: 3',5'-cyclic-AMP phosphodiesterase 4D (Homo sapiens, UniProt Q08499); assay: Inhibitory activity against Phosphodiesterase 4D (PDE4D) from human source expressed in Saccharomyces cerevisiae
Phosphodiesterase 3 [6] = molecular target: T2, Phosphodiesterase 3 (Homo sapiens, UniProt Q14432+Q13370); assay: Inhibition of Phosphodiesterase 3 from human platelets
How it was run: (§1)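 PDE3 prepared from washed human platelets by probe sonication (15 s, 4 °C) in sucrose/EDTA/Tris/DTT buffer pH 7.4 with PMSF, leupeptin and pepstatin A. Homogenate spun at 2200g, pellet re-sonicated, and pooled supernatants stored at -20 °C. Activity assay follows an earlier method.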

Rattus norvegicus [7] = organism: Rattus norvegicus; assay: EPO activity for activation of eosinophil cells in BALF from actively sensitized Brown norway rats; assay type: functional; design: concentration or dose not given beside the values
How it was run: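 Eosinophil activation was measured as BALF EPO activity. BALF was incubated with 1 mM OPD, 1 mM H2O2 and 0.1% Triton X-100 in 50 mM Tris-HCl pH 8.0 for 30 min at room temperature, stopped with H2SO4, and read at 492 nm. Units/mL came from a horseradish peroxidase standard curve.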

Rattus norvegicus [8] = organism: Rattus norvegicus; assay: Percent inhibition of eosinophil activation in BALF from actively sensitized Brown norway rats; assay type: functional
How it was run: (§2)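 Brown Norway rats were actively sensitized with pertussis vaccine ip on days 1, 15 and 21, then challenged on day 28 with OA aerosol (3.2 mg/mL, 1 h, nose-only). Compound in DMSO diluted in neoral placebo was gavaged twice, 2 × 1 mg/kg, 1 h before and 24 h after challenge. BALF was collected 48 h later. Values are % inhibition versus vehicle-treated challenged rats, mean ± SEM, 5–10 animals/group.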

Phosphodiesterase 4 [9] = molecular target: T3, Phosphodiesterase 4 (Rattus norvegicus, UniProt P14270+P14646+P14644+P54748); assay: (§3) Inhibition of [3H]rolipram binding to rat brain membranes; assay type: cell membranes, Membrane
How it was run: (§4)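 Rat brains homogenized in ice-cold Tris 20 mM, MgCl2 1 mM, DTT 0.1 mM, pH 7.5, then spun at 600g and 24000g (10 min, 4 °C each). The membrane pellet was resuspended, with protein measured by Bradford.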

Phosphodiesterase 4 [10] = molecular target: T3, Phosphodiesterase 4; assay: as §3; assay type: cell membranes, Membrane; how it was run: as §4; remark: listed apart in the source
Rattus norvegicus [11] = assay: Percent inhibition of neutrophil activation in BALF from actively sensitized Brown norway rats at 2 mg/kg; assay type: functional; how it was run: as §2
Rattus norvegicus [12] = assay: Percent inhibition of T-lymphocyte activation in BALF from actively sensitized Brown norway rats at 2 mg/kg; assay type: functional; how it was run: as §2
Phosphodiesterase 3 [13] = molecular target: T2, Phosphodiesterase 3; assay: Inhibition of PDE3 (phosphodiesterase type 3) (no data); assay type: functional; how it was run: as §1
Rattus norvegicus [14] = assay: Percent inhibition of protein concentration in bronchoalveolar lavage fluid (BALF) from actively sensitized Brown norway rats at 2 mg/kg; assay type: functional; settings: Lung; how it was run: as §2
Rattus norvegicus [15] = assay: Percent inhibition of eosinophil activation in BALF from actively sensitized Brown norway rats at 2 mg/kg; assay type: functional; how it was run: as §2
Homo sapiens = organism: Homo sapiens; assay: Inhibition of fMLP-induced oxidative burst in human eosinophils.; assay type: functional
How it was run: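 Eosinophils (>98% pure) from normal donors were isolated by Ficoll gradient, hypotonic erythrocyte lysis and anti-CD16 magnetic neutrophil depletion, then plated in HBSS at 10⁴ cells/well with lucigenin. Compound (DMSO, buffer-diluted) or vehicle was preincubated 10–30 min before fMLP (0.01–10 µM). Chemiluminescence was read over 20 min as % of fMLP response. IC50 mean ± SEM, three donors.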

3',5'-cyclic-AMP phosphodiesterase 4A, sequence (P27815 whole entry): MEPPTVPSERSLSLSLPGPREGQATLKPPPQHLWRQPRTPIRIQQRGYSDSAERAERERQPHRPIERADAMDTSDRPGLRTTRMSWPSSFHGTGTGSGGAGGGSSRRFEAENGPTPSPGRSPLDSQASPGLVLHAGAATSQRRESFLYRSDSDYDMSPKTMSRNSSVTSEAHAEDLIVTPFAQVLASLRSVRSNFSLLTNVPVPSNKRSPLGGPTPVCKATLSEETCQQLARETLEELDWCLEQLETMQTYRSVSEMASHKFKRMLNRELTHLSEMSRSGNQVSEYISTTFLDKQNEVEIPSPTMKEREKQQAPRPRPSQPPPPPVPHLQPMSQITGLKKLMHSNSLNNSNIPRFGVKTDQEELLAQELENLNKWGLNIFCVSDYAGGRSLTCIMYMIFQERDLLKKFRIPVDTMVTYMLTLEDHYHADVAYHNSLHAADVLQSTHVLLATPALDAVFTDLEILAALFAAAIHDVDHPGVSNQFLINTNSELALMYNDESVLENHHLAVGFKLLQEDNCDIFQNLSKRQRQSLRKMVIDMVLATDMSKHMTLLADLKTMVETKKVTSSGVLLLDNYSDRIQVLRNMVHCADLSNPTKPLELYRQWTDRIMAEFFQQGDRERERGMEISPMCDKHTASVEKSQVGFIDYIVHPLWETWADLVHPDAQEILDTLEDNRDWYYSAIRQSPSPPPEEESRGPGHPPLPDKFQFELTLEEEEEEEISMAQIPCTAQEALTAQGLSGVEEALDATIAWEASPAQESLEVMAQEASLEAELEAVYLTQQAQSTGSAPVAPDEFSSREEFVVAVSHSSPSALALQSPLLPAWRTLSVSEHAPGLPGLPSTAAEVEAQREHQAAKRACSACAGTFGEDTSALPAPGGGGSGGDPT
3',5'-cyclic-AMP phosphodiesterase 4C, sequence (Q08493 whole entry): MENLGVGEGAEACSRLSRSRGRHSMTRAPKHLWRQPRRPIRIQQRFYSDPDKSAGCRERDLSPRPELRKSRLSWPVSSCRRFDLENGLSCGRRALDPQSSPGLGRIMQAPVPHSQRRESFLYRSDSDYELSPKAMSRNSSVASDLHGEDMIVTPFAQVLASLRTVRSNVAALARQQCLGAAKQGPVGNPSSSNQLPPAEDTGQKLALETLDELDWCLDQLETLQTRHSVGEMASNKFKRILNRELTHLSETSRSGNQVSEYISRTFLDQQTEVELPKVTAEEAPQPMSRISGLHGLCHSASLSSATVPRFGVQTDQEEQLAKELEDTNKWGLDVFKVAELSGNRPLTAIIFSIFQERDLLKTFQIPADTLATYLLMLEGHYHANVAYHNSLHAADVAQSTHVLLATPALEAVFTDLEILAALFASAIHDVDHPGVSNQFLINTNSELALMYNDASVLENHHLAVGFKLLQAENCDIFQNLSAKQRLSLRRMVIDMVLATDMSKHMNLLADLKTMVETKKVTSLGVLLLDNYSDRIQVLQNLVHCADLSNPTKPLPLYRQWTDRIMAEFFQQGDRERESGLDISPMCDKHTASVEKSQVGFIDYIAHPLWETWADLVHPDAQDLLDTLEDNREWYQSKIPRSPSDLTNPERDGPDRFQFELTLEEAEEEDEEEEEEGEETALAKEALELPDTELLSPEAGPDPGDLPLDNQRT
3',5'-cyclic-AMP phosphodiesterase 4D, sequence (Q08499 whole entry): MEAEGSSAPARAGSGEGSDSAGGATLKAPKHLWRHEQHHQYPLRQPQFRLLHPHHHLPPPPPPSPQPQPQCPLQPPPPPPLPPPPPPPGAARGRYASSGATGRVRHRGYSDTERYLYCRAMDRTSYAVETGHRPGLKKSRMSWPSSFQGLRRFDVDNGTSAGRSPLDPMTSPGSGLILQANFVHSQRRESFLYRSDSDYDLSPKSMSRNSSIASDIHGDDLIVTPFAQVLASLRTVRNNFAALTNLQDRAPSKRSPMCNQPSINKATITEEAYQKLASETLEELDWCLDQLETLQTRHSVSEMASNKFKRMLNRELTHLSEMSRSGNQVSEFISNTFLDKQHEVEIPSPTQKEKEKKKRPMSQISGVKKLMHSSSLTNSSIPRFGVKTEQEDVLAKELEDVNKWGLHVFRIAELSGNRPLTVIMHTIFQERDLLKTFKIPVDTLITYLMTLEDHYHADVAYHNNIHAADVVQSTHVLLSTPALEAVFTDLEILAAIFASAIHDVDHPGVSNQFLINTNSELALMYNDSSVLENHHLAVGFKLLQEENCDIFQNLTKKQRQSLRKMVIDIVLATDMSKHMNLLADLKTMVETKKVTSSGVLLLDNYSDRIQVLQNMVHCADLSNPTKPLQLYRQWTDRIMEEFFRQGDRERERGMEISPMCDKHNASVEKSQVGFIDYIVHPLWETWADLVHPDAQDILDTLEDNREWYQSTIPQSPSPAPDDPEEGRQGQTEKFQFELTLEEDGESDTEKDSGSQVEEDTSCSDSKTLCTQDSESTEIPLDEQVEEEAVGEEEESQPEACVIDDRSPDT

## O=[N+]([O-])c1cccc(-c2nc(-c3ccco3)cc3cccnc23)c1
[1]
  IC50: > 10000 nM
[2]
  Ratio: 64
[3]
  IC50: 9500 nM
[4]
  IC50: 510 nM
[5]
  IC50: 8 nM

## COc1ccc(C2CNC(=O)C2)cc1OC1CCCC1 (centres undefined) [ROLIPRAM]
Phosphodiesterase 3 [6]
  IC50: > 100000 nM

## O=[N+]([O-])c1cccc(-c2nc(-c3ccccc3)cc3cccnc23)c1
[1]
  IC50: 2000 nM
Rattus norvegicus [7]
  Inhibition: 2%
[2]
  Ratio: 55
Rattus norvegicus [8]
  Inhibition: 0%
[3]
  IC50: 350 nM
[4]
  IC50: 110 nM
Phosphodiesterase 4 [9]
  IC50: 4 nM
Phosphodiesterase 4 [10]
  IC50: 4 nM
[5]
  IC50: 2 nM

## CN1CCN(C(=O)c2cc3cccnc3c(-c3cccc([N+](=O)[O-])c3)n2)CC1
[1]
  IC50: > 10000 nM
Phosphodiesterase 3 [6]
  IC50: > 100000 nM
[2]
  Ratio: 4.7
[3]
  IC50: > 10000 nM
[4]
  IC50: 9300 nM
[5]
  IC50: 2000 nM

## O=C(O)c1ccc(-c2cc3cccnc3c(-c3cccc(Cl)c3)n2)cc1
Rattus norvegicus [11]
  inhibition in vivo at 2 mg/kg: 55%
[1]
  IC50: 190 nM
Rattus norvegicus [7]
  Inhibition: 55%
[2]
  Ratio: 23
Rattus norvegicus [12]
  inhibition in vivo at 2 mg/kg: 23%
Phosphodiesterase 3 [13]
  IC50: > 100000 nM
[3]
  IC50: 59 nM
Rattus norvegicus [14]
  inhibition in vivo at 2 mg/kg: 49%
Rattus norvegicus [15]
  inhibition in vivo at 2 mg/kg: 51%
[4]
  IC50: 45 nM
Phosphodiesterase 4 [10]
  IC50: 0.8 nM
[5]
  IC50: 2 nM

## O=[N+]([O-])c1cccc(-c2nccc3cccnc23)c1
[1]
  IC50: > 10000 nM
[2]
  Ratio: 2.1
[3]
  IC50: > 10000 nM
[4]
  IC50: 8800 nM
Phosphodiesterase 4 [10]
  IC50: 58 nM
[5]
  IC50: 4100 nM

## O=[N+]([O-])c1cccc(-c2nc(OS(=O)(=O)C(F)(F)F)cc3cccnc23)c1
[1]
  IC50: 3200 nM
Phosphodiesterase 3 [6]
  IC50: > 100000 nM
Rattus norvegicus [7]
  Inhibition: 0%
[2]
  Ratio: 28
Rattus norvegicus [8]
  Inhibition: 0%
[3]
  IC50: 1800 nM
Homo sapiens
  IC50: 4 nM
[4]
  IC50: 310 nM
Phosphodiesterase 4 [10]
  IC50: 7.4 nM
[5]
  IC50: 11 nM

## C=CCc1cc2cccnc2c(-c2cccc([N+](=O)[O-])c2)n1
[1]
  IC50: 890 nM
[2]
  Ratio: 21
[3]
  IC50: 279 nM
[4]
  IC50: 150 nM
[5]
  IC50: 7 nM
